Runt-CBFb FRET: inhibitors of human RUNX1 Runt domain binding to CBFb. Q01196+Q13951. Cerulean-Runt/Venus-CBFb FRET ratio 530/480, 1 h. inhibition, % at 20 µM. hit rate 0.46% among 220,000;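 active means inhibition over about 50% at 20 µM in the single-dose screen, limit read from the data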;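 further: 0% = DMSO wells and 100% = excess unlabeled CBFb competitor control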
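Assay system: Cerulean-Runt domain fusion protein, energy donor; Signal: fluorescence energy transfer, 422 nm excitation, 530/480 nm emission; Timing: 1 h compound exposure, room temperature; Control set: unlabeled CBFb; Medium: Tris buffer pH 7.5 with salts and BSA; Compound: single test concentration of 20 µM, 1% DMSO final; Probe or stimulus: Venus-CBFb 100 nM.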
RanGTP-Imp inh: disruptors of Ran-importin-beta complex formation – biochemical, FRET, CFP-Ran, YFP-importin-beta, homogeneous, primary screen; cell-free CFP-Ran/YFP-importin-beta FRET ratio; inhibition, % (concentration not given with the values); hit rate 1.1% among 300,000; AID 2216;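 active means more than half of the replicate wells show a fall in the fluorescence ratio signal beyond about 16%, limit read from the data, passing the limit was not always enough; inconclusive means exactly half of the replicate wells pass the set limit; inactive means fewer than half of replicates pass the limit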;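 further: 0% = DMSO wells and 100% = Ran loaded with GDP instead of GTP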
MEX-5 binding: C. elegans MEX-5 TCR-2 RNA binding activity. hit rate 0.38% among 300,000. MEX-5/FITC-TCR2 RNA binding, fluorescence polarization; hits give low values. activity score (negative = inhibition of binding), % at 10 µM;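 active means inhibition past about -25% in most replicates, and total fluorescence under double the plate's negative control median, limit read from the data; inconclusive means replicates evenly split on the limit, or fluorescence at least double controls; inactive means too little inhibition in most replicates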;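 further: 0% = DMSO and -100% = 5 µM competing unlabeled TCR2 RNA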
Target sequence (Q9XUB2 whole entry, looked up): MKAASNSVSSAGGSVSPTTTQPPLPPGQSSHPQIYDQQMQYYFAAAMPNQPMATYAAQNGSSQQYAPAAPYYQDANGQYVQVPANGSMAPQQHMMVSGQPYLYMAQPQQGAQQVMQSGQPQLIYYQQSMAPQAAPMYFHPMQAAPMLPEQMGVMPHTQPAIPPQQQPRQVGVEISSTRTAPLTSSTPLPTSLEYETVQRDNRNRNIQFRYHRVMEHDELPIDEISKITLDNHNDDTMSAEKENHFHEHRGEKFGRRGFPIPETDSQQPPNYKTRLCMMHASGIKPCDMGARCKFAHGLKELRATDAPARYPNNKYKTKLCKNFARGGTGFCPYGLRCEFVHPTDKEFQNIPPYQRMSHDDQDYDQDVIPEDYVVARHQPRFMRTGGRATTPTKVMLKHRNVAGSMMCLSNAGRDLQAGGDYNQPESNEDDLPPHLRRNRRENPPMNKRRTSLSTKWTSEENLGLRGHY
EBV gp42 inh: EBV gp42 inhibition; Q1HVG2; Fluorescence polarization binding assay, mP read-out; inhibition, % (tested at 21.74 µM); hit rate 0.42% among 220,000; in the data active means inhibition above about 50%
Target sequence (Q1HVG2 whole entry, looked up): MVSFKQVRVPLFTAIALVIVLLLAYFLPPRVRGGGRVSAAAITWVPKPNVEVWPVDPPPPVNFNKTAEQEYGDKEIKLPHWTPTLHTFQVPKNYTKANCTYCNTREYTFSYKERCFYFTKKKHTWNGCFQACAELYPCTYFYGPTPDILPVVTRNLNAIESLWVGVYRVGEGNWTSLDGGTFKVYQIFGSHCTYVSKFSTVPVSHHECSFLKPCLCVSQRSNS
LANA-H2B inh: blocks KSHV LANA binding to histone H2A/H2B. Q9QR71. cell-free LANA-H2A/H2B peptide, fluorescence polarization. inhibition, % (test concentration not listed). hit rate 0.6% among 320,000; in the data active means inhibition mostly above about 10%, no sharp cut-off; inactive means mostly below about 6.7%
Runt-SMMHC FRET: Runt domain-CBFb-SMMHC interaction inhibition; AID 1434; inhibition, % at 20 µM; Cerulean-Runt/Venus-CBFb-SMMHC FRET ratio 530/480, 1 h; hit rate 0.74% among 220,000;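 active means mean inhibition across duplicate retests at 20 µM reaching about 50%, limit read from the data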;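 further: 0% = DMSO wells and 100% = wells with excess untagged CBFb-SMMHC; inhibitors lower the FRET ratio by blocking Runt binding to CBFb-SMMHC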
YIC counter: counter-screen for RanGTP-importin-beta inhibitors: YIC FRET probe; hit rate 40% among 1,000; shares compounds with RanGTP-Imp inh; IC50, µM; AID 435026; Purified YIC probe, intramolecular FRET ratio YFP/CFP;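 active means fitted half-maximal inhibitory concentration no more than tenfold above the top dose tested; inconclusive means flat fit with 30 to 70% activity, or poor fit; inactive means half-maximal concentration beyond tenfold above the top dose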
Numbers without * were called inactive; ? = inconclusive; . = no result shown. This is a sample that favours compounds with a hit; in the whole collection about 2.4% have one here.

SMILES	Runt-CBFb FRET	RanGTP-Imp inh	MEX-5 binding	EBV gp42 inh	LANA-H2B inh	Runt-SMMHC FRET	YIC counter
O=C(CN1C(=O)NC2(CCCc3ccccc32)C1=O)NCc1cccs1 (configuration not stated)	.	.	.	.	2	.	.
COc1cccc(CC(=O)NCC2COc3ccccc3O2)c1OC (configuration not stated)	-2	-6	2	-12	-153	-3	.
C/C(=C\C(=O)C(F)(F)F)Nc1ccc(C(F)(F)F)cc1	0	20*	2	-12	-4	3	>50
Cc1ccc(N(C)C(=O)CN(C)S(=O)(=O)c2ccc3c(c2)n(C)c(=O)c(=O)n3C)cc1	.	?	-3	.	-1	.	.
COc1cc(C(=O)NCCCNc2nc3cc(C)cc(C)c3cc2C#N)cc(OC)c1OC	.	21*	1	-18	1	73*	28*
COc1ccc(CNCc2c(O)c(Cl)cc3c(C)c(C)c(=O)oc23)c(OC)c1	.	18*	1	.	3	.	7*
O=C(CN1CCOCC1)NNc1c2ccccc2nc2ccccc12	13	19*	0	-21	-1	8	>50
CC1(C)CCC(=O)C=C1Nc1ccc(F)c(Cl)c1	.	26*	-1	.	3	.	>50
CC(=O)c1cccc(OCC(=O)N(C)CC(=O)Nc2ccc(F)cc2)c1	-2	65*	2	-16	17*	2	>50
CN1CCCN(c2ccc([N+](=O)[O-])cc2)CC1	-4	3	-1	-26	4	-4	.
CCOCC(=O)Nc1ccc([N+](=O)[O-])cc1OC	1	-3	1	-8	2	2	.
Cc1noc(C)c1NC(=O)N(C)C[C@H]1Oc2ccc(NC(=O)Nc3ccc4c(c3)OCO4)cc2C(=O)N([C@H](C)CO)C[C@@H]1C	.	.	.	.	8	.	.
Clc1ccc(-c2ncc3ccccn23)cc1	.	26*	-3	-25	-2	.	>50
CCCn1c(SCC(=O)Nc2ccc(NC(C)=O)cc2)nc2c1c(=O)n(C)c(=O)n2C	.	17*	3	.	3	.	>50
O=C1CCCN2N=C(SCC(=O)N3N=C(c4ccc(Br)cc4)CC3c3ccc(F)cc3)SC2=N1 (configuration not stated)	0	20*	-3	-22	4	-2	>50
Cc1c(CC(=O)O)c(=O)oc2c(C)c3occ(-c4ccc(Br)cc4)c3cc12	.	28*	0	.	2	.	>26
O=S(=O)(Nc1ccc2ccccc2n1)c1ccccc1Cl	.	3	1	.	-7	.	.
COc1cc([C@@H]2[C@H]3CN(C)CC=C3C(C#N)=C(N)C2(C#N)C#N)cc2c1OCO2	30	24*	.	9	9	62*	5.7*
CC1CCN(C(=O)CNC(=O)c2ccc(Br)o2)CC1	.	.	.	.	-4	.	.
O=C(Nc1ccc(Cl)cn1)c1ccc(-c2ccc(Cl)c(Cl)c2)o1	.	0	0	.	7	.	.
Cc1cccc2cc(C#N)c(NCCCn3ccnc3)nc12	33	35*	5	-4	-5	86*	20*
COc1cccc(N(C(=O)c2snc(C(N)=O)c2N)C(C(=O)NCC2CCCO2)c2ccc3ncccc3c2)c1 (configuration not stated)	.	3	-6	.	6	.	.
COc1ccc(NC(=O)COc2nsnc2N2CCOCC2)cc1	-2	3	-1	7	3	-2	.
Cc1cc(OC(=O)c2cc(C(F)(F)F)cc(C(F)(F)F)c2)c([N+](=O)[O-])c(=O)[nH]1	.	?	1	.	0	.	.
CC1(C)C(C#N)=C(N)Oc2c1c(=O)oc1ccccc21	-1	4	1	-22	2	-3	.
SMILES	Runt-CBFb FRET	RanGTP-Imp inh	MEX-5 binding	EBV gp42 inh	LANA-H2B inh	Runt-SMMHC FRET	YIC counter
O=C(NNc1c2ccccc2nc2ccccc12)c1ccc(Cl)cc1	.	20*	-2	.	0	.	>50
Cc1ccc(-c2cc(C(F)F)nc(S(C)(=O)=O)n2)cc1	3	3	-1	-6	-11	0	.
Cc1ccc(S(=O)(=O)c2nc(S(C)(=O)=O)sc2N2CCC(C)CC2)cc1	.	3	-2	.	4	.	.
COc1ccc(-c2cc(C(=O)O)nc3ccc4ccccc4c23)cc1OC	0	18*	3	-4	2	6	>50
O=S(=O)(NC1=NCCCCC1)c1ccc(F)cc1	-1	-3	-1	4	-3	-1	.
COc1ccc(CNC(=O)C(=O)NCC2OCCN2S(=O)(=O)c2ccc(OC)cc2)cc1 (configuration not stated)	.	0	-4	.	-4	.	.
CCN(CC)S(=O)(=O)c1cc(C(=O)Nc2ccccc2[N+](=O)[O-])ccc1Cl	-2	25*	-2	4	-4	0	>50
CC(=O)c1cccc(NC(=O)NC(C)c2ccc3c(c2)OCO3)c1 (configuration not stated)	.	1	-1	.	5	.	.
COc1cc(OC)c(-c2c3cc(O)c(=O)cc-3oc3cc(O)c(O)cc23)cc1OC	-92	.	.	-128	-175	-336	.
COc1ccc2c(c1)c1ncn(CCN3CCCC3)c(=O)c1n2C	-1	2	3	-9	2	5	.
Cc1ccc(S(=O)(=O)NC(C(=O)Oc2ccc3ccc(=O)oc3c2)c2ccccc2)cc1 (configuration not stated)	85*	20*	-1	-16	6	160*	28*
COc1cc2sc3ccc(C#CC4(O)CCCCC4)cc3c(=O)c2cc1OC	.	32*	0	.	3	.	26*
Cc1cc(C(=O)NN)n[nH]1	0	-5	4	-16	1	3	.
CCCCN(C(=O)C(C)N1C(=O)c2ccccc2C1=O)c1c(N)n(CCCC)c(=O)[nH]c1=O (configuration not stated)	.	.	.	.	2	.	.
Cc1ccc(N2NC(=O)/C(=C\c3cc4c(cc3[N+](=O)[O-])OCO4)C2=O)cc1C	13	25*	0	-9	5	7	>50
N=c1c(S(=O)(=O)c2ccc(Br)cc2)cc2c(=O)n3ccccc3nc2n1C1CCCCC1	.	22*	-45*	.	-1	.	>50
OC(CNCc1ccc(Cl)cc1)C(F)(F)F (configuration not stated)	-1	-1	1	-15	0	1	.
C/C(=N\OCC(=O)OCC(=O)NC(=O)c1ccccc1)c1ccc2c(c1)OCO2	.	17*	1	.	-5	.	>50
O=C(c1ccco1)N1CCN(C(=O)c2cc3ccccc3oc2=O)CC1	.	1	-3	.	-4	.	.

Screening results as filed in PubChem BioAssay.
